Data as given in paper PMC9380703 (RSC Advances, 2022).

Columns and labels:
Format in all cases: cell-based
[1] = system: BEAS-2B (normal human lung epithelial cells); test: MTT cytotoxicity assay, BEAS-2B normal cells; settings: 48 h, read-out: IC50 ± SD BEAS-2B
Method in brief: (§1)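 Cells exposed to test compounds for 48 h; viability read by MTT. IC50 computed from triplicate experiments and reported as mean ± SD, with paclitaxel as positive control. BEAS-2B normal lung epithelial cells assayed alongside the cancer lines.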

[2] = system: A549 (non-small lung carcinoma) cells; test: MTT cytotoxicity assay, A549 cells; settings: Homo sapiens, A549, 48 h, read-out: IC50 ± SD A549
Method in brief: as §1

[3] = system: HeLa (human cervical cancer cells); test: MTT cytotoxicity assay, HeLa cells; settings: 48 h, read-out: IC50 ± SD HeLa
Method in brief: as §1

[4] = system: MCF-7 (breast cancer); test: MTT cytotoxicity assay, MCF-7 cells; settings: Homo sapiens, MCF7, 48 h, read-out: IC50 ± SD MCF-7
Method in brief: as §1

Row | Compound | IC50 [1] [nM] | IC50 [2] [nM] | IC50 [3] [nM] | IC50 [4] [nM]
1 | CC(=O)O[C@H]1C[C@H](O[C@H]2[C@@H](O)C[C@H](O[C@H]3[C@@H](O)C[C@H](O[C@H]4CC[C@@]5(C)[C@H](CC[C@@H]6[C@@H]5C[C@@H](O)[C@]5(C)[C@@H](C7=CC(=O)OC7)CC[C@]65O)C4)O[C@@H]3C)O[C@@H]2C)O[C@H](C)[C@H]1O[C@@H]1O[C@H](CO)[C@@H](O)[C@H](O)[C@H]1O [Compound 9, lanatoside C] | 370 ± 100 | 190 ± 30 | 130 ± 13 | 240 ± 110
2 | CC(=O)O[C@H]1C(=O)[C@@]2(C)[C@H]([C@H](OC(=O)c3ccccc3)[C@]3(O)C[C@H](OC(=O)[C@H](O)[C@@H](NC(=O)c4ccccc4)c4ccccc4)C(C)=C1C3(C)C)[C@]1(OC(C)=O)CO[C@@H]1C[C@@H]2O [Paclitaxel, reference compound] | 130 ± 30 | 60 ± 40 | 20 ± 10 | 110 ± 50
3 | C[C@]12CC[C@H](O)C[C@H]1CC[C@@H]1[C@@H]2C[C@@H](O)[C@]2(C)[C@@H](C3=CC(=O)OC3)CC[C@]12O [Compound 6, digoxigenin] | 2580 ± 110 | 1280 ± 230 | 770 ± 230 | 1440 ± 10
4 | CC(=O)O[C@H]1C[C@H](O[C@H]2[C@@H](O)C[C@H](O[C@H]3[C@@H](O)C[C@H](O[C@H]4CC[C@@]5(C)[C@H](CC[C@@H]6[C@@H]5C[C@@H](O)[C@]5(C)[C@@H](C7=CC(=O)OC7)CC[C@]65O)C4)O[C@@H]3C)O[C@@H]2C)O[C@H](C)[C@H]1O [Compound 8, acetyldigoxin] | 250 ± 60 | 150 ± 10 | 130 ± 7 | 190 ± 60
